The source made the active and inactive calls. The rule behind the calls is not given here.
Key:
Plasmodium falciparum [1] = experiment: Upregulation of proteasome gene expression in Plasmodium falciparum at 460 nM after 48 hrs by microarray analysis; type: functional, organism-based
Method in brief: (§1)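 P. falciparum 3D7 was grown in human O+ erythrocytes. Heterogeneous, unsynchronized parasites were incubated with 460 nM compound for 24 or 48 h, then compared with untreated parasites on a full-genome microarray. Transcript changes were called by a statistical test.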

Plasmodium falciparum [2] = experiment: Antimicrobial activity against Plasmodium falciparum 3D7 infected in human erythrocytes after 48 hrs by microscopy
Plasmodium falciparum [3] = experiment: Upregulation of DNA replication gene expression in Plasmodium falciparum at 460 nM after 48 hrs by microarray analysis; type: functional, organism-based; method in brief: as §1
[4] = Plasma concentration in BALB/c mouse at 20 mg/kg single oral dose after 24 hrs by LC/MS/MS analysis
Plasmodium falciparum [5] = experiment: Antimicrobial activity against Plasmodium falciparum 3D7 schizonts infected in human erythrocytes assessed as effect on parasitemia at 225 to 450 nM after 32 hrs by microscopy
Plasmodium falciparum [6] = experiment: Binding affinity to Plasmodium falciparum PFI1680w at 2.5 mM by LC/MS/MS analysis
Method in brief: (§2)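 P. falciparum parasite lysate was incubated with agarose-immobilized inhibitor and washed extensively. Retained proteins were eluted with urea, resolved by SDS-PAGE and identified by LC/MS/MS. In a competition arm, free inhibitor (2.5 mM) was added to the lysate before incubation with the beads under identical conditions.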

Plasmodium falciparum [7] = experiment: Binding affinity to Plasmodium falciparum PFE1155c at 2.5 mM by LC/MS/MS analysis; method in brief: as §2
Plasmodium falciparum [8] = experiment: Binding affinity to Plasmodium falciparum PF14_0075 at 2.5 mM by LC/MS/MS analysis; method in brief: as §2
Toxoplasma gondii [9] = experiment: Antimicrobial activity against Toxoplasma gondii […] infected in african green monkey BSC1 cells assessed as parasite invasion at 50 uM after 90 mins by microscopy relative to control
[10] = Cytotoxicity against CHO cells after 72 hrs by Cell Titer Glo assay; type: cell-based, Cricetulus griseus; settings: chinese hamster, read-out: ED50
Method in brief: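 Cells were seeded at 250 per well in DMEM with 5% FBS in 1,536-well plates, and compound was added the next day. Culture ran 72 h, matching the parasite proliferation assay. Viability was read by Cell Titer Glo luminescence, and EC50 was derived.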

[11] = Inhibition of GST-fused Plasmodium falciparum recombinant CDPK1 expressed in Escherichia coli Rosetta 2 assessed as inhibition of [gamma-33P]ATP incorporation into substrate peptide by scintillation counting
Toxoplasma gondii [12] = experiment: Antimicrobial activity against Toxoplasma gondii […] infected in african green monkey BSC1 cells assessed as inhibition of parasite invasion at 1.56 uM after 48 hrs by microscopy relative to control; type: functional, organism-based; settings: BSC-1
Plasmodium falciparum [13] = experiment: Binding affinity to Plasmodium falciparum PFC0720w at 2.5 mM by LC/MS/MS analysis; method in brief: as §2
Plasmodium falciparum [14] = experiment: Binding affinity to Plasmodium falciparum PFL1170w at 2.5 mM by LC/MS/MS analysis; method in brief: as §2
Plasmodium falciparum [15] = experiment: Antiplasmodial activity against Plasmodium falciparum 3D7 after 72 hrs by SYBR green assay; type: functional, organism-based; settings: 3D7, 72 h
[16] = Half life in BALB/c mouse 20 mg/kg single oral dose by LC/MS/MS analysis; settings: in vivo
Plasmodium falciparum [17] = experiment: Antimicrobial activity against Plasmodium falciparum schizonts infected in human erythrocytes assessed as minimal effect on parasite cell cycle at 450 nM treated 12 hrs after release of ring stage by microscopy
Plasmodium falciparum [18] = experiment: Binding affinity to Plasmodium falciparum PF14_0102 at 2.5 mM by LC/MS/MS analysis; method in brief: as §2
Plasmodium falciparum [19] = experiment: Antiplasmodial activity against pyrimethamine-resistant Plasmodium falciparum HB3 after 72 hrs by SYBR green assay; type: functional, organism-based; settings: HB3, 72 h
Method in brief: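 Parasites grown in human O+ erythrocytes in RPMI with human serum and albumax. For the assay, serially diluted compounds were added to screening medium (RPMI, 4.16 mg/ml albumax) at 2.5% hematocrit and 0.3% parasitemia, then incubated 72 h in 93% N2/4% CO2/3% O2. DMSO served as baseline and uninfected erythrocytes as background. SYBR Green fluorescence was read at 520 nm to give EC50.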

Plasmodium falciparum [20] = experiment: Binding affinity to Plasmodium falciparum PF11_0351 at 2.5 mM by LC/MS/MS analysis; method in brief: as §2
Toxoplasma gondii [21] = experiment: Antimicrobial activity against Toxoplasma gondii […] infected in african green monkey BSC1 cells assessed as parasite invasion at 3.1 uM after 48 hrs by microscopy relative to control; type: functional, BSC-1
Plasmodium falciparum [22] = experiment: Binding affinity to Plasmodium falciparum PF14_0439 at 2.5 mM by LC/MS/MS analysis; method in brief: as §2
Plasmodium falciparum [23] = experiment: Binding affinity to Plasmodium falciparum PF11_0191 at 2.5 mM by LC/MS/MS analysis; method in brief: as §2

N[C@H]1CC[C@H](Nc2nc(Nc3ccc(C(=O)N4CCCCC4)cc3)c3ncn(-c4cccc(F)c4)c3n2)CC1 [PURFALCAMINE]
Activity (Plasmodium falciparum [1]): Active
EC90 (Plasmodium falciparum [2]; Plasmodium falciparum 3D7): 414 nM
EC50 (Plasmodium falciparum [2]; Plasmodium falciparum 3D7, 48 h): 230 nM
Activity (Plasmodium falciparum [3]): Active
concentration at 24 h [4]: 23 nM
inhibition (Plasmodium falciparum [5]): inactive
Activity (Plasmodium falciparum [6]): inactive
Activity (Plasmodium falciparum [7]): inactive
Activity (Plasmodium falciparum [8]): inactive
Activity (Toxoplasma gondii [9]): <=20%
CC50 at 72 h [10]: 12.3 µM
IC50 [11]: 17 nM
inhibition (Toxoplasma gondii [12]): inactive
Activity (Plasmodium falciparum [13]): inactive
Activity (Plasmodium falciparum [14]): inactive
EC50 (Plasmodium falciparum [15]): 230 nM
half-life [16]: 186 min
Activity (Plasmodium falciparum [17]): Active
Activity (Plasmodium falciparum [18]): inactive
EC50 (Plasmodium falciparum [19]): 178 nM
Activity (Plasmodium falciparum [20]): inactive
Activity (Toxoplasma gondii [21]): 60%
Activity (Plasmodium falciparum [22]): inactive
Activity (Plasmodium falciparum [23]): inactive

Reference: ChEMBL document CHEMBL1212705, “Gene expression signatures and small-molecule compounds link a protein kinase to Plasmodium falciparum motility” (Nat Chem Biol, 2008)
